Results on twelve compounds are retold here after ChEMBL document CHEMBL5120934, “Development of Urea-Bond-Containing Michael Acceptors as Antitrypanosomal Agents Targeting Rhodesain” (ACS Med Chem Lett, 2022).

Experiment [1] deals with Rhodesain (Trypanosoma brucei rhodesiense) (UniProt Q95PM0). Description: Binding affinity to recombinant Trypanosoma brucei rhodesiense rhodesain assessed as Kinact using Cbz-Phe-Arg-AMC as fluorogenic substrate measured for 10 mins every 30 seconds by fluorescence microplate reader assay. Summed up: (§1)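 Rhodesain activity was followed fluorogenically with the substrate Cbz-Phe-Arg-AMC. Inhibitors were serially diluted and assayed down to the concentration giving minimal inhibition. Irreversible inhibition was characterized by Ki and kinact (the rate of covalent E-I complex formation), and k2nd was calculated as kinact/Ki.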

The target is the same in experiment [2]. The experiment can be described thus: Binding affinity to recombinant Trypanosoma brucei rhodesiense rhodesain assessed as binding constant measured at second inhibition step using Cbz-Phe-Arg-AMC as fluorogenic substrate measured for 10 mins every 30 seconds by fluorescence microplate reader assay. Summed up: as §1
Experiment [3] shares this target. Description: Inhibition of Trypanosoma brucei rhodesiense rhodesain at 0.1 uM using Cbz-Phe-Arg-AMC as fluorogenic substrate measured for 10 mins every 30 seconds by fluorescence microplate reader assay. Summed up:
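Single-concentration fluorogenic screen against rhodesain with the substrate Cbz-Phe-Arg-AMC, each compound at 0.1 μM. DMSO served as the negative control and E-64 as the positive control. The read-out was percentage inhibition.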

In experiment [4] the target is Replicase polyprotein 1ab (Severe acute respiratory syndrome coronavirus 2) (UniProt P0DTD1). The experiment can be described thus: Inhibition of C-terminal His-tagged SARS-CoV-2 MPro expressed in Escherichia coli BL21(DE3) at 100 uM using Dabcyl-KTSAVLQSGFRKME-Edans as fluorogenic substrate incubated for 10 mins by FRET assay. In short, it runs like this: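 Single-concentration preliminary screen of viral main protease at 100 μM. Read-out is percentage inhibition of protease activity. No follow-up dilution series or mode-of-inhibition kinetics were run.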

In experiment [5] the target is Rhodesain (Trypanosoma brucei rhodesiense) (UniProt Q95PM0). Description: Inhibition of Trypanosoma brucei rhodesiense rhodesain expressed in pichia pastoris assessed as binding constant measured at second inhibition step using Z-Phe-Arg-N-methylcoumarin as substrate by fluorometric assay.
The subject of the next experiment is Trypanosoma brucei. The experiment can be described thus: Antitrypanosomal activity against bloodstream form of Trypanosoma brucei. The class given is functional. The following applies: read-out: ED50 (the source's name).

Where only a bound is given, the exact number is not on record here.

Sequence of Rhodesain (Trypanosoma brucei rhodesiense) (Q95PM0 1-450): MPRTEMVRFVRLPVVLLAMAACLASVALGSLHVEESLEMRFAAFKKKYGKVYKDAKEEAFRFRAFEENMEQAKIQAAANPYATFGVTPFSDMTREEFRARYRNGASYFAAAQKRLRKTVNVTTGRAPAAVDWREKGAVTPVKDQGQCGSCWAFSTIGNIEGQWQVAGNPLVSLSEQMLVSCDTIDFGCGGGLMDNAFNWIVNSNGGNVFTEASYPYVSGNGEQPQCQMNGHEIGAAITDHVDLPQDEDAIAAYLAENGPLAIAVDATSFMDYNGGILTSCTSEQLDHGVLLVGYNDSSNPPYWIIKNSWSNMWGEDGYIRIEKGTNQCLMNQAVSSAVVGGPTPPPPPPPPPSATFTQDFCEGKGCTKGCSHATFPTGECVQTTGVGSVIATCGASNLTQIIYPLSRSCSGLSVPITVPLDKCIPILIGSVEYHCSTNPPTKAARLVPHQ

`CC(=O)/C=C/[C@H](CCc1ccccc1)NC(=O)[C@H](Cc1ccccc1)NC(=O)Nc1ccc(Cl)cc1C`: in experiment [1], the Kinact is 0.0053 min⁻¹. Also, in experiment [2], the K was 14700 10^3/M/min. In addition, the results for the inhibition in experiment [3] and in experiment [4] were more than 80% and 33%, respectively.

Regarding `CC(=O)/C=C/[C@H](CCc1ccccc1)NC(=O)[C@H](CC(C)C)NC(=O)Nc1ccc(Cl)cc1C`, the Kinact in experiment [1] turned out to be 0.0123 min⁻¹. Further, the K in experiment [2] is 14000 10^3/M/min.

In the case of `CC(=O)/C=C/[C@H](CCc1ccccc1)NC(=O)[C@H](Cc1ccccc1)NC(=O)Nc1ccccc1`, the Kinact in experiment [1] was determined as 0.0021 min⁻¹. Besides, the K in experiment [2] was 16700 10^3/M/min. In addition, the inhibition (commonly the change of the read-out against control, counted positive when it falls) in experiment [3] is more than 80%; in experiment [4] it was 33%.

On to `CC(=O)/C=C/[C@H](CCc1ccccc1)NC(=O)[C@H](Cc1ccccc1)NC(=O)Nc1ccc(C)cc1`, for which the Kinact in experiment [1] was 0.0023 min⁻¹. Also, the K in experiment [2] was 10400 10^3/M/min. For the same compound, the figures for the inhibition in experiment [3] and in experiment [4] were more than 80% and 33%, respectively.

Regarding `COc1ccc(NC(=O)N[C@@H](Cc2ccccc2)C(=O)N[C@H](/C=C/C(C)=O)CCc2ccccc2)cc1`, the Kinact in experiment [1] worked out at 0.0059 min⁻¹. In addition, the results for the inhibition in experiment [3] and in experiment [4] were more than 80% and 33%, respectively.

For the compound `CC(=O)/C=C/[C@H](CCc1ccccc1)NC(=O)[C@H](CC(C)C)NC(=O)Nc1ccc(C)cc1`, in experiment [1], the Kinact amounted to 0.0042 min⁻¹. Also, in experiment [2], the K is 10400 10^3/M/min.

`CC(=O)/C=C/[C@H](CCc1ccccc1)NC(=O)[C@H](Cc1ccccc1)NC(=O)Nc1cccc2ccccc12`: in experiment [1], the Kinact is 0.0084 min⁻¹. Further, the inhibition in experiment [3] is more than 80%; in experiment [4], 33%.

As to `CN1CCN(C(=O)N[C@@H](Cc2ccccc2)C(=O)N[C@H](/C=C/S(=O)(=O)c2ccccc2)CCc2ccccc2)CC1` [K-777], in experiment [5], the K was 9000 10^3/M/min. In addition, the EC50 in the experiment on Trypanosoma brucei came out at 0.9 µM.

Regarding `CC(=O)/C=C/[C@H](CCc1ccccc1)NC(=O)[C@H](Cc1ccccc1)NC(=O)Nc1ccc(Cl)cc1C(F)(F)F`, in experiment [1], the Kinact turned out to be 0.006 min⁻¹. For the same compound, the inhibition in experiment [3] was more than 80%; in experiment [4], 33%.

`CC(=O)/C=C/[C@H](CCc1ccccc1)NC(=O)[C@H](Cc1ccccc1)NC(=O)Nc1ccc(F)cc1`: the Kinact in experiment [1] is 0.0021 min⁻¹. Moreover, the inhibition in experiment [3] was more than 80%; in experiment [4], 33%.

In the case of `CC(=O)/C=C/[C@H](CCc1ccccc1)NC(=O)[C@H](Cc1ccccc1)NC(=O)Nc1c(F)cccc1F`, in experiment [1], the Kinact came out at 0.0022 min⁻¹. The inhibition in experiment [3] is more than 80%; in experiment [4] it was 33%.

As for `CC(=O)/C=C/[C@H](CCc1ccccc1)NC(=O)[C@H](Cc1ccccc1)NC(=O)Nc1ccc(Cl)cc1`, the Kinact in experiment [1] stood at 0.0023 min⁻¹. The inhibition is more than 80% in experiment [3] and 33% in experiment [4].
